# Published values pooled from the literature.
# Protocols differ between the studies behind these lines.
# Matrix: plasma
Compound,system,conditions,endpoint,value
O=C1CCC(N2Cc3c(ccc4c3OCC43CCN(Cc4ccccc4)CC3)C2=O)C(=O)N1 (stereo not drawn),male CD-1 mouse,"oral, 3 mg/kg",AUC(0-inf),1340 ng·h/mL
CCOC(=O)c1c(NC(=O)CNC(C)C)sc2c1CCCCC2,male mouse,"intraperitoneal, 100 mg/kg, single dose",AUC(0-t),19300 ng·h/mL
CC[C@H](C)[C@H](NC(=O)[C@H](Cc1ccccc1)NC(=O)[C@H](CCC(=O)O)NC(=O)[C@H](CCCCN)NC(=O)[C@H](C)NC(=O)[C@H](C)NC(=O)[C@H](CCC(N)=O)NC(=O)CNC(=O)[C@H](CCC(=O)O)NC(=O)[C@H](CC(C)C)NC(=O)[C@H](Cc1ccc(O)cc1)NC(=O)[C@H](CO)NC(=O)[C@H](CO)NC(=O)[C@@H](NC(=O)[C@H](CC(=O)O)NC(=O)[C@H](CO)NC(=O)[C@@H](NC(=O)[C@H](Cc1ccccc1)NC(=O)[C@@H](NC(=O)CNC(=O)[C@H](CCC(=O)O)NC(=O)[C@H](C)NC(=O)N(N)Cc1c[nH]cn1)[C@@H](C)O)[C@@H](C)O)C(C)C)C(=O)N[C@@H](C)C(=O)N[C@@H](Cc1c[nH]c2ccccc12)C(=O)N[C@@H](CC(C)C)C(=O)N[C@H](C(=O)N[C@@H](CCCNC(=N)N)C(=O)NCC(=O)N[C@@H](CCCNC(=N)N)C(=O)NCC(=O)O)C(C)C,male CD-1 mouse,"intravenous, 1 mg/kg, single dose",AUC(0-t),2390 ng·h/mL
C[C@@H](O)[C@@H]1NC(=O)CNC(=O)[C@H](Cc2c[nH]cn2)NC(=O)[C@H](Cc2c[nH]c3ccccc23)NC(=O)[C@H](CC(N)=O)NC(=O)CNC(=O)C[C@@H](C(=O)N[C@@H](Cc2c[nH]c3ccccc23)C(=O)N[C@@H](Cc2ccccc2)C(=O)N[C@@H](Cc2ccccc2)C(=O)N[C@@H](CC(N)=O)C(=O)N[C@@H](Cc2ccc(O)cc2)C(=O)N[C@@H](Cc2ccc(O)cc2)C(=O)N[C@@H](Cc2c[nH]c3ccccc23)C(=O)O)NC(=O)[C@@H]2CCCN2C(=O)[C@H](CO)NC1=O,mouse,"intravenous, 3 mg/kg",AUC(0-t),35100 ng·h/mL
CC(C)[C@]12O[C@H]1[C@@H]1O[C@]13[C@]1(O[C@H]1C[C@H]1C4=C(CC[C@@]13C)C(=O)OC4)[C@@H]2O,SCID mouse,"intravenous, 0.6 mg/kg",AUC(0-inf),619 ng·h/mL
COc1cc(C(=O)c2nc(-c3cccc4[nH]ccc34)c[nH]2)cc(OC)c1OC,male CD-1 mouse,"intraperitoneal, 15 mg/kg",AUC(0-t),1510 ng·h/mL
CN(C)C1(CNC(=O)c2ccc3c(c2)CCN3C(=O)c2ccccc2)CCOCC1,male CD-1 mouse,"intraperitoneal, 30 mg/kg",AUC(0-inf),246 ng·h/mL
N=C(N)NCCC[C@H](NC(=O)[C@H](Cc1ccccc1)NC(=O)[C@H](CCC(N)=O)NC(=O)OCc1ccccc1)C(=O)c1nccs1,female C57BL/6 mouse,"intravenous, 5 mg/kg",AUC(0-t),1180 ng·h/mL
CC(C)=CCC[C@](C)(O[C@@H]1O[C@H](CO)[C@@H](O)[C@H](O)[C@H]1O)[C@H]1CC[C@]2(C)[C@@H]1[C@H](O)C[C@@H]1[C@@]3(C)CC[C@H](O)C(C)(C)[C@@H]3CC[C@]12C,mouse,"oral, 10 mg/kg",AUC(0-t),655 ng·h/mL
